Compounds with a hit are over-represented: about 2.1% of the library has one in this group of screens.
SR-BI DiI inh: inhibitors of SR-BI mediated HDL lipid uptake, primary screen, ldlA[mSR-BI] cells, fluorescence, single point; 320,000 tested, 0.96% active; Scavenger receptor class B member 1 (Mus musculus), Q61009; ldlA[mSR-BI] CHO cells, DiI-HDL uptake fluorescence, 3 h; inhibition, % at 12.5 µM;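 active means mean replicate inhibition of at least 70% and a set share of replicates each scoring 70 or more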;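 further: 0% = median of neutral control wells and 100% = median of positive control wells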
Target sequence (Q61009 whole entry, looked up): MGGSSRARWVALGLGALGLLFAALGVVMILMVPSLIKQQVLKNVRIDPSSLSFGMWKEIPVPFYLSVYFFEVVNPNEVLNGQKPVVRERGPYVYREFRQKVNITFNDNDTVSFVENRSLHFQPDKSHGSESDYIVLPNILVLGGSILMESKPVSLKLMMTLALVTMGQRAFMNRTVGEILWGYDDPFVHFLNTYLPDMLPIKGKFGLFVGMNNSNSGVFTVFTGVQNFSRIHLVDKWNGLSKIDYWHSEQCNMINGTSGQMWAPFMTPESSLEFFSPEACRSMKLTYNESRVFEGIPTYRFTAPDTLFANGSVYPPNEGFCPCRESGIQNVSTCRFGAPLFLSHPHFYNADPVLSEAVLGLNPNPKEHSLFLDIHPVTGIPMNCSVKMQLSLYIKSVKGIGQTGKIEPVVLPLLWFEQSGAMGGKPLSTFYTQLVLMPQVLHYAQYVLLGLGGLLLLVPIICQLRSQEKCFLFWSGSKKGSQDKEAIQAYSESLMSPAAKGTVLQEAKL
CAL PDZ FP-1: untagged CAL PDZ binding inhibitors, primary screen, biochemical, fluorescence polarization, HTS | Golgi-associated PDZ and coiled-coil motif-containing protein (Homo sapiens), Q9HD26 | purified CAL PDZ, TMR-peptide fluorescence polarization, 1 h | inhibition, % at 24.9 µM | 300,000 tested, 0.92% active | AID 602252, 2012;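 active means mean inhibition of at least 30% with at least half of replicates also reaching 30%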;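 further: 0% = DMSO neutral control and 100% = excess unlabeled competitor peptide PRC23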
CAL PDZ FP-2: CAL PDZ peptide-binding inhibitors, primary screen, biochemical, fluorescence polarization, Cer-tagged CAL PDZ, HTS; Golgi-associated PDZ and coiled-coil motif-containing protein (Homo sapiens), Q9HD26; 330,000 tested, 0.02% active; purified CAL PDZ, TMR-peptide fluorescence polarization, 1 h; inhibition, % at 20 µM;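 active means highest replicate inhibition of at least 40%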;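 further: plate controls were DMSO neutral control wells for no effect and unlabeled competitor peptide control wells for full effect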
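Control set: unlabelled peptide and DMSO controls / Material: purified CerCALP PDZ construct / Timing: 1 h incubation at room temperature before polarization reading / Doses: 20 µM, one dose / Detection: fluorescence polarization (mP)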
miR-122 sensor: miR-122 Renilla sensor signal increase in Huh7, primary screen, miR-122 inhibitor project, cell-based, single point, plate reader | Huh7 miR-122 Renilla luciferase sensor, 48 h; neutral wells = 0, positive control = 100 | activation (reporter increase), % at 12.5 µM | 340,000 tested, 0.3% active;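 active means mean replicate activation score at least 90 and every replicate individually at or above 90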;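 further: higher luciferase means less miR-122 activity so hits act as miR-122 inhibitors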
SR-BI uptake up: activators of SR-BI mediated DiI-HDL uptake, primary screen, ldlA[mSR-BI] CHO cells, DiI fluorescence. 3 h; 100 = double the neutral-control signal. activation, % at 12.5 µM. 320,000 tested, 0.096% active. AID 504775, 2011;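 active means mean replicate activation of at least 60% and every replicate at or above 60%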;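 further: 0% = median plate neutral-control signal and 100% = twice that signal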
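Assay system: CHO ldlA[mSR-BI] cells, LDL receptor-null, SR-BI overexpressing; medium: Ham's F12 with 0.5% BSA, HEPES 25 mM, pH 7.4; also added: DiI-HDL 10 µg/mL; timing: 3 h uptake period with compound, 37 °C; signal: DiI fluorescence, bottom read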
ARNT TACC3 PPI: disruptors of ARNT/TACC3 protein interaction, primary screen, biochemical, AlphaScreen, single concentration; 390,000 tested, 0.66% active; AlphaScreen His-ARNT PAS-B/GST-TACC3 binding, luminescence; TACC3 fragment carries E629A point mutation; AID 623870, 2012; Transforming acidic coiled-coil-containing protein 3 (Homo sapiens), Q9Y6A5; inhibition, % at 9.99 µM;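 active means mean inhibition of replicates at least 50% and at least half of replicates each reaching 50%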;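 further: 0% = complete ARNT plus TACC3 wells and 100% = ARNT alone without TACC3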
* hit, by the source's call; [ ] = another dose, or the depositor's remark.

How did CC(C)NC(=O)N(C)C[C@@H]1OCCCC[C@H](C)Oc2ccc(NS(=O)(=O)c3cccs3)cc2C(=O)N([C@H](C)CO)C[C@@H]1C do in these assays?
miR-122 sensor: 3.1[16.7 µM]; ARNT TACC3 PPI: -9.6

Results for Cc1c(NC(=O)COC(=O)c2cc(-c3ccc(-c4ccccc4)cc3)nc3ccccc23)c(=O)n(-c2ccccc2)n1C ?
SR-BI DiI inh: 50.6; CAL PDZ FP-1: -0.4; CAL PDZ FP-2: -2.7; SR-BI uptake up: -50.6; ARNT TACC3 PPI: -4.8

What do the screens show for `COc1cccc(/C=C2\SC(=S)N(CCC(=O)NCCc3ccc(O)cc3)C2=O)c1`?
SR-BI DiI inh: 8.5; CAL PDZ FP-1: 80.0*; CAL PDZ FP-2: 0.3; miR-122 sensor: 9.6; SR-BI uptake up: -8.5; ARNT TACC3 PPI: -3.7

What do the screens show for `CCOc1ccc(NC(=O)COC(=O)c2cc([N+](=O)[O-])ccc2N2CCOCC2)cc1`?
SR-BI DiI inh: 48.2; CAL PDZ FP-1: -2.8; CAL PDZ FP-2: -3.0; SR-BI uptake up: -48.2; ARNT TACC3 PPI: 12.5

What do the screens show for `CCOC(=O)/C(N=Nc1c(C)n(C)n(-c2ccccc2)c1=O)=C(\C)O`?
SR-BI DiI inh: 7.7; CAL PDZ FP-1: -2.1; CAL PDZ FP-2: -0.2; SR-BI uptake up: -7.7; ARNT TACC3 PPI: 72.1*

What do the screens show for `COc1cc([N+](=O)[O-])cc(/C=N/NC(=O)Cn2nc(C)cc2C)c1O`?
CAL PDZ FP-1: 2.9; CAL PDZ FP-2: -2.4; miR-122 sensor: 6.1; ARNT TACC3 PPI: 63.3*

Results for CCOC(=O)c1ccc(NC(=O)CN2C(=O)NC3(CCC(C)CC3)C2=O)cc1 (stereo not drawn) ?
SR-BI DiI inh: 4.9; CAL PDZ FP-2: -0.7; miR-122 sensor: 1.8; SR-BI uptake up: -4.9; ARNT TACC3 PPI: -2.3

What do the screens show for `O=C(C[C@H]1C[C@H]2c3cc(NC(=O)Nc4ccc(F)cc4)ccc3O[C@H]2[C@H](CO)O1)NC1CCCCC1`?
miR-122 sensor: 6.5[16.7 µM]; ARNT TACC3 PPI: -4.0

How did C[C@@H]1CN([C@@H](C)CO)C(=O)c2cc(/C=C/c3ccccc3)cnc2O[C@@H]1CN(C)C(=O)C1CC1 do in these assays?
miR-122 sensor: -3.5[16.7 µM]

How did Cc1c(N/N=C(\C#N)C(=O)c2ccc(Cl)cc2)c(=O)n(-c2ccccc2)n1C do in these assays?
SR-BI DiI inh: -0.8; CAL PDZ FP-1: -2.3; CAL PDZ FP-2: -1.4; SR-BI uptake up: 0.8; ARNT TACC3 PPI: 59.7*

What do the screens show for `N#CCC(=O)Nc1nc(-c2ccc3c(c2)OCCO3)cs1`?
SR-BI DiI inh: 2.6; CAL PDZ FP-1: 74.1*; CAL PDZ FP-2: -0.4; SR-BI uptake up: -2.6; ARNT TACC3 PPI: -1.0

How did O=C(Nc1ccccc1)C1=C(c2ccccc2)S(=O)(=O)CCS1(=O)=O do in these assays?
SR-BI DiI inh: -6.3; CAL PDZ FP-1: 34.4*; CAL PDZ FP-2: -1.0; SR-BI uptake up: 6.3; ARNT TACC3 PPI: -1.3

What do the screens show for `S=C(NNc1ccnc2cc(Cl)ccc12)Nc1ccccc1Cl`?
SR-BI DiI inh: 89.1*; CAL PDZ FP-1: -0.1; CAL PDZ FP-2: -4.0; SR-BI uptake up: -89.1; ARNT TACC3 PPI: -1.1

Results for CCOC(=O)c1ccc(N=C2C(=S)N(c3ccc(C(=O)OCC)cc3)C(=N)N2/N=C/c2ccccc2)cc1 ?
SR-BI DiI inh: 75.7*; CAL PDZ FP-1: -2.2; CAL PDZ FP-2: -3.8; miR-122 sensor: 4.7; SR-BI uptake up: -75.7

Results for C/C(=N\OC(=O)c1cccc(C(F)(F)F)c1)c1sc(-c2ccccc2)nc1C ?
SR-BI DiI inh: -14.1; CAL PDZ FP-1: 51.5*; CAL PDZ FP-2: -0.6; miR-122 sensor: 0.8; SR-BI uptake up: 14.1; ARNT TACC3 PPI: -5.1

How did CCN(C(=O)c1ccc(NC(=O)c2ccco2)cc1)c1ccccc1 do in these assays?
SR-BI DiI inh: 1.6; CAL PDZ FP-1: 56.7*; CAL PDZ FP-2: -1.0; miR-122 sensor: -9.7; SR-BI uptake up: -1.6; ARNT TACC3 PPI: -4.5

Results for Cc1cccc(C(=O)OCC(=O)c2ccc3c(c2)NC(=O)CO3)c1 ?
SR-BI DiI inh: 0.0; CAL PDZ FP-1: -5.5; CAL PDZ FP-2: -1.2; SR-BI uptake up: 0.0; ARNT TACC3 PPI: 5.1

Results for O=C(COC(=O)c1cn(-c2ccccc2)nc1-c1ccccc1)Nc1ncc(Cl)cc1Cl ?
SR-BI DiI inh: 29.3; CAL PDZ FP-1: 76.8*; CAL PDZ FP-2: 0.1; miR-122 sensor: -3.5; SR-BI uptake up: -29.3; ARNT TACC3 PPI: 1.1

What do the screens show for `Cc1nn(-c2ccc(N3CCCCC3)nn2)c(C)c1CCC(=O)Nc1ccccc1F`?
SR-BI DiI inh: 67.1; CAL PDZ FP-1: -1.9; CAL PDZ FP-2: -1.1; miR-122 sensor: 3.3; SR-BI uptake up: -67.1; ARNT TACC3 PPI: 6.2

Results for CCC(C(=O)NN1C(=O)c2ccccc2C1=O)c1ccccc1 (stereo not drawn) ?
SR-BI DiI inh: 10.7; CAL PDZ FP-1: -5.9; CAL PDZ FP-2: 45.4*; SR-BI uptake up: -10.7; ARNT TACC3 PPI: -4.2

Results for CCS(=O)(=O)N[C@H]1CC[C@@H](CC(=O)NCc2ccccn2)O[C@H]1CO ?
ARNT TACC3 PPI: 3.7

How did Cc1ccc(C(=O)c2cc([N+](=O)[O-])ccc2N2CCOCC2)cc1C do in these assays?
SR-BI DiI inh: 34.2; CAL PDZ FP-1: -1.2; CAL PDZ FP-2: -0.9; SR-BI uptake up: -34.2; ARNT TACC3 PPI: 8.6

What do the screens show for `O=C(C[C@H]1CC[C@H]2[C@@H](COC[C@@H](O)CN2S(=O)(=O)c2ccc(Cl)cc2)O1)NCCN1CCCC1`?
miR-122 sensor: 0.0[16.7 µM]; ARNT TACC3 PPI: -6.5

How did Cc1cccc(C(=O)c2c(N)sc3c2CCC(C)C3)c1 (stereo not drawn) do in these assays?
SR-BI DiI inh: 73.2*; CAL PDZ FP-1: -0.2; CAL PDZ FP-2: 0.7; miR-122 sensor: 12.3; SR-BI uptake up: -73.2; ARNT TACC3 PPI: -4.6

How did CO[C@H]1CN(C)C(=O)c2cc(NC(C)=O)ccc2OC[C@@H](C)N(C(=O)c2ccncc2)C[C@H]1C do in these assays?
miR-122 sensor: 11.1[16.7 µM]; ARNT TACC3 PPI: -10.2

Compound activity as filed in PubChem.
